# Assay results from different studies.
# Compare with care: the assays were run in different laboratories.
# TYK2: Non-receptor tyrosine-protein kinase TYK2 (TYK2, Homo sapiens, UniProt P29597)
# TYK2 JH1: Non-receptor tyrosine-protein kinase TYK2, JH1 (TYK2, Homo sapiens, UniProt P29597)
SMILES,target,effect on,action,method,tested at,measurement,result
CNC(=O)c1cc(Oc2ccc(NC(=O)Nc3ccc(Cl)c(C(F)(F)F)c3)cc2)ccn1,TYK2,cell-free assay,,,0.5 µM,remaining signal,98.9%
Cc1cnn2ncc(-c3ccnc(N(C)C)n3)c2c1,TYK2,binding,,,1 µM,remaining binding,32%
COc1cc2ncnc(Nc3ccc(Oc4ccccc4)c(C)c3C)c2cc1OC,TYK2,enzyme activity,inhibitor,,1 µM,inhibition,-2%
Nc1nc(Nc2ccc(S(N)(=O)=O)cc2)nn1C(=O)c1c(F)cccc1F,TYK2,cell-free assay,,,0.5 µM,remaining signal,0.878%
Nc1ncnc2occ(-c3ccc(NC(=O)Nc4cc(C(F)(F)F)ccc4F)cc3)c12,TYK2 JH1,cell-free assay,inhibitor,,20 µM,remaining signal,55%
CCCS(=O)(=O)Nc1ccc(F)c(C(=O)c2c[nH]c3ncc(-c4ccc(Cl)cc4)cc23)c1F,TYK2,enzyme activity,inhibitor,,1 µM,inhibition,< 10%
CN([C@@H]1CCc2c(CC(=O)O)c3ccccc3n2C1)S(=O)(=O)c1ccc(F)cc1,TYK2 JH1,cell-free assay,,competition with immobilised ligand,1 µM,remaining binding,100%
CC(C)(C)c1nc(-c2cccc(NS(=O)(=O)c3c(F)cccc3F)c2F)c(-c2ccnc(N)n2)s1,TYK2,enzyme activity,inhibitor,radiometric,1 µM,remaining activity,96%
COc1cc2nccc(Oc3ccc(NC(=O)c4c5n(n(-c6ccc(F)cc6)c4=O)CCCC5)cc3)c2cc1OC,TYK2,enzyme activity,inhibitor,,0.1 µM,inhibition,-28%
O=C(CSc1nc2nccnc2c(=O)n1CCc1ccccc1)Nc1nccs1,TYK2,enzyme activity,inhibitor,,10 µM,inhibition,5%
CCOC(=O)c1cc2cc(-c3cc(C(=O)NCc4ccc(C(=O)O)cc4)nn3C)ccc2[nH]1,TYK2 JH1,cell-free assay,,competition with immobilised ligand,0.1 µM,remaining binding,90%
N[C@H]1CCN(c2nccc(-c3cnn4ncccc34)n2)C1,TYK2 JH1,cell-free assay,,,1 µM,remaining signal,76%
Cc1sc(C(=O)NC2COC2)cc1-n1cc(NC(=O)Nc2c(F)cccc2Cl)cn1,TYK2,enzyme activity,inhibitor,,10 µM,remaining activity,114%
CCOCCn1cc(C(=O)Nc2ccc(-n3nc(-c4cccnc4)cc3C(F)(F)F)cn2)ccc1=O,TYK2 JH1,cell-free assay,,competition with immobilised ligand,1 µM,remaining binding,100%
c1cnn2ncc(-c3ccnc(N4CCC45COC5)n3)c2c1,TYK2 JH1,cell-free assay,,,1 µM,remaining signal,64%
CC1=C(C#N)[C@@H](c2ccc3[nH]nc(C)c3c2)C(C#N)=C(c2ccc(Cl)cc2)N1,TYK2 JH1,cell-free assay,,competition with immobilised ligand,1 µM,remaining binding,73.1%
CC/C(=N\NC(=O)NCc1cccc(O)c1)c1ccc(O)c(C)c1O,TYK2,enzyme activity,inhibitor,,0.1 µM,inhibition,7.2%
C[C@@]1(Cc2ccc(C#N)cc2)C(=O)N(c2cc(Cl)cc(Cl)c2)c2ncc(C(=O)NC3(c4nc(C5CCC5)no4)CC3)n21,TYK2 JH1,cell-free assay,,competition with immobilised ligand,1 µM,remaining binding,100%
C[C@H]1CCN(c2nccc(-c3cnn4ncccc34)n2)C1,TYK2 JH1,cell-free assay,,,1 µM,remaining signal,63%
